Measured values from different studies.
Lines come from different studies, so protocols differ.
CYP3A4: Cytochrome P450 3A4 (CYP3A4, Homo sapiens, UniProt P08684)
CHRM1: Muscarinic acetylcholine receptor M1 (CHRM1, Homo sapiens, UniProt P11229)
ALDH2: Aldehyde dehydrogenase, mitochondrial (ALDH2, Homo sapiens, UniProt P05091)
HDAC11: Histone deacetylase 11 (HDAC11, Homo sapiens, UniProt Q96DB2)

Compound	target	assay	test system	conditions	IC50 [µM]
CN(C)C(=O)c1cc2cnc(Nc3ccc(-c4ccc5c(=O)cc(N6CCOCC6)oc5c4)cc3)nc2n1C1CCCC1	CYP3A4	enzyme activity, inhibitor, fluorescence		pH 8	56.1
O=C(CCNC(=O)CNC(=O)CC(c1ccccc1)(c1ccccc1)c1ccccc1)NC[C@H]1CCCN(Cc2ccc(F)cc2)C1	CHRM1	ligand displacement, radioligand		cell membranes	13.9
N=C(N)c1ccc2cc(OC(=O)c3ccc(N=C(N)N)cc3)ccc2c1	Coagulation factor XII (F12, Homo sapiens, UniProt P00748)	enzyme activity, inhibitor			0.0326
CCCN(CCC)S(=O)(=O)c1ccc(C(=O)O)cc1	Taste receptor type 2 member 14 (TAS2R14, Homo sapiens, UniProt Q9NYV8, S265A)	inositol phosphate, antagonist, TR-FRET			1000
Nc1cnccc1Nc1ccc(Cl)c(Cl)c1	Endonuclease III-like protein 1 (NTHL1, Homo sapiens, UniProt P78549)	enzyme activity, inhibitor			> 100
CC(C)(C)S(=O)(=O)c1cc2c(Nc3ccc4scnc4c3)ncnc2cc1OCCOP(=O)(O)O	CYP3A4	enzyme activity, inhibitor	human, liver microsomes	5 min, pH 7.4, testosterone probe	49
Cc1cc2c(cc1C)N[C@H](c1ccccc1)[C@@H](O)C(=O)N2	Tyrosine-protein kinase JAK1 (JAK1, Homo sapiens, UniProt P23458)	enzyme activity, inhibitor, ELISA			0.804
OC[C@H]1O[C@@H](Oc2ccc(O)c3cccc(O)c23)[C@H](O)[C@@H](O)[C@@H]1O	ALDH2	enzyme activity, inhibitor, fluorescence			< 10
COc1ccc(N(Cc2csc(-c3ccccc3)n2)C(=O)CCCCCC(=O)NO)cc1	HDAC11	enzyme activity, inhibitor			> 10
Cn1ccc(-c2ccc(-c3cc(C(=O)O)cc4cc(-c5ccc(C(F)(F)F)cc5)ccc34)cc2)n1	CYP3A4	enzyme activity, inhibitor			10.8
CCc1oc2cc(F)c(F)cc2c1C(=O)c1cc(Br)c(O)c(Br)c1	Solute carrier organic anion transporter family member 1B1 (SLCO1B1, Homo sapiens, UniProt Q9Y6L6)	transporter uptake, inhibitor, radiometric		oocytes	7.34
CN(C)CCC=C1c2ccccc2CCc2ccccc21	Short transient receptor potential channel 5 (Mus musculus, UniProt Q9QX29)	ion current, inhibitor, patch clamp			2.88
Cc1cccc2c1NC(=O)/C2=C/c1cc(Cl)c(O)c(Cl)c1	ALDH2	enzyme activity, inhibitor, fluorescence			12.7
COc1ccc(N(Cc2nc(-c3ccc(F)cc3)cs2)C(=O)CCCCCC(=O)NO)cc1	HDAC11	enzyme activity, inhibitor			> 10
Nc1nc2c(s1)C(c1ccccc1Cl)CC(=O)N2 (stereo not drawn)	ALDH2	enzyme activity, inhibitor, fluorescence			< 10
O=C(CCNC(=O)CNC(=O)CC(c1ccccc1)(c1ccccc1)c1ccccc1)NC[C@@H]1CCCN(Cc2ccc(F)nc2)C1	CHRM1	ligand displacement, radioligand		cell membranes	> 30
CC(C)N(CCC(=O)c1ccc2ccccc2c1)Cc1ccccc1	ALDH2	enzyme activity, inhibitor, fluorescence			< 10
Cc1cc2c(C(N)=O)c(N)n(-c3c(C)ccc(O)c3C)c2nc1C	RAF proto-oncogene serine/threonine-protein kinase (RAF1, Homo sapiens, UniProt P04049, Y340D/Y341D)	enzyme activity, inhibitor, ADP detection			0.0044
